7 compounds from ChEMBL document CHEMBL1122853, “New bicyclic antidepressant agent. Synthesis and activity of napactadine and related compounds” (J Med Chem, 1985) can be followed below.

Active and inactive are the calls of the source. No cut-off for these calls is given here.

Data set [1] has as its system Mus musculus. The data set is described as follows: (§1) Effective dose required to potentiate yohimbine hydrochloride induced lethality in mice, administered intraperitoneally. The format is functional. Conditions: ip. The gist of the method:
(§2)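 Male Swiss-Webster or Swiss ND/4 mice, 20-24 g, randomized into groups of 10 and housed five per cage. Test drug in saline given ip, with a saline control group. Yohimbine hydrochloride 20 mg/kg sc was given 30 min later, and mice were then reaggregated.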

Data set [2] in a line: Therapeutic index administered perorally in mouse. The conditions noted are these: in vivo, po, read-out: Therapeutic index. The format is organism-based. The gist of the method:
(§3)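 Index from mouse LD50 over reserpine-ptosis ED50 by the same route. […] Deaths recorded at 1 and 24 h; Litchfield-Wilcoxon calculation.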

Data set [3] relates to Mus musculus. As to the kind of experiment: Effective dose required to prevent reserpine ptosis in mice, administered orally (po). The format is functional. The gist of the method: (§4)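 Male Swiss-Webster or Harlan ICR mice, five per dose. Drug in saline given po or ip per line. Reserpine 2.5 mg/kg ip 30 min later. Complete absence of ptosis at 45 min after reserpine scored as positive. ED50 by Litchfield-Wilcoxon or Horn method, with 95% confidence intervals.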

Data set [4] is described as follows: Lethal dose in mouse i.p. The conditions noted are these: in vivo, ip. It is filed as toxicity, organism-based. The gist of the method: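 Male Swiss-Webster albino mice, 20-24 g, in groups of five. Each group received one dose ip in saline (prepared 30 min before injection) at 10 mL/kg. Mice were held singly for about 5 h, then housed together with food and water. Deaths were counted at 1 and 24 h. LD50 by Litchfield-Wilcoxon.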

The nature of data set [5]: Therapeutic index administered intraperitoneally in mouse. The format is organism-based. Conditions: in vivo, ip, read-out: Therapeutic index. In outline:
as §3

The test system of data set [6] is Mus musculus. The data set is described as follows: (§5) Effective dose required to prevent reserpine ptosis in mice, administered intraperitoneally. It is filed as functional. The conditions noted are these: ip. The gist of the method: as §4
The nature of data set [7]: Lethal dose in mouse p.o. It is filed as toxicity, organism-based. The conditions noted are these: in vivo, po.
Data set [8] deals with Mus musculus. The data set is described as follows: Electrical shock aggression was evaluated in mice, administered intraperitoneally; NA means no aggression blockade at 46.4 mg/kg. The format is functional, organism-based. Details: dose 46.4 mg/kg. In outline:
(§6)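 Pairs of mice placed under an inverted 1000 cm3 beaker and shocked through the floor grid (3 mA, 3 Hz) for 2 min. Drug given ip 30 min before testing; scored all-or-none against a saline group. Fighting counted as inhibited when mean attacks fell 1.5 SD below the vehicle mean.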

A short description of data set [9]: Therapeutic index after administered intraperitoneally in mouse. The format is organism-based. Conditions: in vivo, ip, read-out: Therapeutic index. The gist of the method:
as §3

In data set [10] the test system is Mus musculus. The data set is described as follows: Compound (administered intraperitoneally) was tested for yohimbine lethality potentiation. Conditions: ip. It is filed as functional. In outline:
as §2

Data set [11] deals with Mus musculus. As to the kind of experiment: Effective dose required to prevent reserpine ptosis in mice, administered (po)orally. The format is functional. In outline: as §4
The test system of data set [12] is Mus musculus. The data set is described as §5. It is filed as functional. Conditions: ip. In outline: as §4
The source holds these as a separate data set.

For data set [13], the system named is Mus musculus. The data set is described as follows: Effective dose required to prevent reserpine ptosis in mice administered orally. It is filed as functional. The conditions noted are these: po. The gist of the method: as §4
The subject of data set [14] is Mus musculus. As to the kind of experiment: Effective dose required to prevent reserpine ptosis in mice administered intraperitoneally; NA=Not active. It is filed as functional, organism-based. The gist of the method: as §4
For data set [15], the system named is Mus musculus. The data set is described as follows: Effective dose required to prevent reserpine ptosis in mice administered intraperitoneally. It is filed as functional. Conditions: ip. In outline:
as §4

For data set [16], the system named is Mus musculus. As to the kind of experiment: Effective dose required to prevent reserpine ptosis in mice, administered intraperitoneally; NA=Not active at 46 mg/Kg. The format is functional, organism-based. The gist of the method:
as §4

Data set [17] concerns Mus musculus. As to the kind of experiment: Electrical shock aggression was evaluated in mice, administered intraperitoneally. The format is functional. The conditions noted are these: ip. The gist of the method:
as §6

In data set [18] the test system is Mus musculus. Described as §1. The format is organism-based. Conditions: in vivo, ip. The gist of the method: as §2
Data set [19] has as its system Mus musculus. As to the kind of experiment: Effective dose required to prevent reserpine ptosis in mice administered po. The format is functional. The gist of the method:
as §4

`C/N=C(\NC)c1ccc(Cl)cc1.Cl`: the ED50 with Mus musculus [1] is 6 mg/kg; in the data set with Mus musculus [3], 6.2 mg/kg; in the data set on Mus musculus [6] it was 6.8 mg/kg. Further, the selectivity ratio in data set [2] was determined as 32; in [5], 16. Moreover, the LD50 in data set [4] is 108 mg/kg; in data set [7], 200 mg/kg.

As for `C/N=C(\NC)c1ccc(Cl)c(Cl)c1.Cl`, in the data set with Mus musculus [8], the ED50 entry was “inactive”. For the same compound, the ED50 in the data set with Mus musculus [1] is 2.4 mg/kg; in the data set with Mus musculus [10] it was 2.4 mg/kg; in the data set on Mus musculus [11] it was 10.8 mg/kg; in the data set on Mus musculus [6], 9.3 mg/kg; with Mus musculus [12], 9.3 mg/kg. The values for the selectivity ratio in [9] and in [2] were 6 and 20, respectively. Moreover, the LD50 in [4] stood at 60 mg/kg; in data set [7], 215 mg/kg.

`Cl.N=C(Cc1ccc2ccccc2c1)N1CCCCCC1` registered an ED50 with Mus musculus [13] of 11 mg/kg.

Turning to `CCC/N=C(/COc1ccccc1)NCCC`, the ED50 entry in the data set with Mus musculus [14] was “inactive”.

On to `C/N=C(/COc1ccccc1)NC.Cl`, for which the median effective dose (ED50) in the data set with Mus musculus [1] stood at 2.2 mg/kg; in the data set on Mus musculus [15] it was 1.1 mg/kg.

With `CC/N=C(/Cc1cc(Cl)c(Cl)cc1Cl)NCC`, the ED50 result in the data set on Mus musculus [16] was “inactive”.

On to `C/N=C(/Cc1ccc(Cl)cc1)NC.Cl`, for which the median effective dose (ED50) in the data set with Mus musculus [17] worked out at 43 mg/kg; with Mus musculus [18], 15 mg/kg; in the data set on Mus musculus [6], 2.3 mg/kg; with Mus musculus [19], 3.4 mg/kg. In addition, the results for the selectivity ratio in [2] and in data set [5] were 127 and 30, respectively. Further, the 50% lethal dose (LD50) was 69.4 mg/kg in [4] and 430 mg/kg in data set [7].
